Calls of active or inactive are those of the source. No cut-off for these calls is given here.
What follows are compounds tested on PC-12 (assay: Induction of neutrite outgrowth of rat PC12 cells after 96 hrs in absence of NGF by phase contrast microscopic analysis). Conditions: not given.
Type: functional, cell-based
In short: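 Poly-L-lysine-seeded PC12 cells (3 × 10^4 cells/well) in 1% FBS/1% horse serum test medium with graded compound concentrations for 96 h. Neurites at least one cell-body diameter counted as neurite-bearing under phase contrast. At least 100 cells per field, three fields per well, six wells per sample. Result expressed as percentage of total cells.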
With `CC(C)=CCC(=O)[C@](C)(O)[C@H]1CC[C@@]2(C)[C@@H]3CC=C4[C@@H](C[C@H](O)C(=O)C4(C)C)[C@]3(C)C(=O)C[C@]12C` the Activity was “inactive”.

Each compound was assayed on PC-12 (assay: Induction of NGF-mediated neutrite outgrowth of rat PC12 cells after 96 hrs by phase contrast microscopic analysis). Conditions: not given.
Type: functional, cell-based
In short: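 PC12 cells grown at 37 °C in DMEM with 5% heat-inactivated FBS and 5% horse serum, dissociated with 1 mM EGTA in PBS, seeded on poly-L-lysine (3 × 10^4 cells/well). After 24 h, switched to 1% FBS/1% HS medium with NGF 20 ng/mL plus test concentrations. Scored as % neurite-bearing cells; EC50 by regression; triplicate.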
In the case of `CC(C)=CCC(=O)[C@](C)(O)[C@H]1CC[C@@]2(C)[C@@H]3CC=C4[C@@H](C[C@H](O)C(=O)C4(C)C)[C@]3(C)C(=O)C[C@]12C`, the Activity is reported as “inactive”.

Same assay, conditions: PC-12, 96 h
With `C=CC(=C)CC[C@]1(C)[C@H](C)C[C@H](OC)[C@@]23C(=C[C@@H](OC(C)=O)C[C@@H]12)[C@@H](OC(=O)CCC)O[C@@H]3OC(C)=O` the EC50 was 5.2 µM.
In the case of `C=C(C)[C@@H](C)C[C@@H](O)[C@@H](C)[C@H]1CC[C@@]2(C)[C@@H]3CCC4=C(C[C@]35O[C@@H]5C[C@]12C)C(=O)C[C@H](O)C4(C)C`, the EC50 is reported as greater than 50 µM.
Work on `CC(C)=CCC[C@](C)(O)[C@H]1CC[C@@]2(C)[C@@H]3CC=C4[C@@H](CCC(=O)C4(C)C)[C@]3(C)C(=O)C[C@]12C` yielded an EC50 greater than 50 µM.
With `C=CC(=C)CC[C@]1(C)[C@H](C)C[C@H](OC)[C@@]23C(=C[C@@H](O)C[C@@H]12)[C@@H](OC)O[C@H]3OC(C)=O` the EC50 was 8.3 µM.
`CC(=O)[C@H]1CC[C@@]2(C)[C@@H]3CC=C4[C@@H](C[C@H](O)C(=O)C4(C)C)[C@]3(C)C(=O)C[C@]12C` showed an EC50 greater than 50 µM.
Compound `CC(C)=CCC[C@](C)(O)[C@H]1CC[C@@]2(C)[C@@H]3CC=C4[C@@H](C[C@H](O)C(=O)C4(C)C)[C@]3(C)C(=O)C[C@]12C` has an EC50 of 10 µM.
`CC(C)(O)/C=C/C(=O)[C@](C)(O)[C@H]1CC[C@@]2(C)[C@@H]3CC=C4[C@@H](C[C@H](O)C(=O)C4(C)C)[C@]3(C)C(=O)C[C@]12C` gave an EC50 greater than 50 µM.
Work on `C=CC(=C)CC[C@]1(C)[C@H](C)C[C@H](OC)[C@@]23C(=C[C@H](O)C[C@@H]12)[C@@H](OC)O[C@@H]3OC(C)=O` yielded an EC50 of 2.9 µM.
`C=CC(=C)CC[C@]1(C)[C@H](C)C[C@H](OC)[C@@]23C(=C[C@@H](O)C[C@@H]12)[C@@H](OC)O[C@H]3OC` gave an EC50 of 5.4 µM.
